According to ChEMBL document CHEMBL3763127, “Design, synthesis and biological evaluation of novel asperphenamate derivatives” (Eur J Med Chem, 2016):
Calls of active or inactive are those of the source. The rule behind the calls is not given here.

Tests used:
HeLa [1] = assay: Induction of cell cycle arrest in human HeLa cells assessed as accumulation at G2/M phase at 20 uM after 48 hrs by PI staining-based flow cytometric analysis (reference value: 25.44%); type: functional
HeLa [2] = assay: Induction of autophagy in human HeLa cells assessed as autophagic cell formation at 40 uM after 72 hrs by MDC staining-based flow cytometric analysis (reference value: 1.92%); type: functional
MCF7 [3] = assay: Induction of apoptosis in human MCF7 cells assessed as accumulation at subG1 phase at 10 uM after 72 hrs by PI staining-based flow cytometric analysis (reference value: 2.98%); type: functional
MCF7 [4] = assay: Induction of autophagy in human MCF7 cells assessed as increase in autophagosome formation at 5 and 10 uM after 72 hrs by MDC staining-based fluorescence microscopic analysis; type: functional, cell-based
MCF7 [5] = assay: Induction of autophagy in human MCF7 cells assessed as increase in LC3-2 level at 5 to 10 uM after 48 hrs by Western blot analysis; type: functional, cell-based
Method in brief: (§1)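 Cells were treated with or without compound for 48 h: MCF-7 at 5 and 10 µM, HeLa and BEL-7402 at 20 and 40 µM. Total protein (10 µg) in SDS sample buffer (pH 6.8) was run on 8–15% SDS-PAGE and transferred to PVDF. LC3-I/LC3-II were probed with HRP secondary antibody and ECL detection. The assay was repeated at least three times.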

HeLa [6] = assay: Cytotoxicity against human HeLa cells after 3 days by MTT assay; type: functional, cell-based; conditions: 72 h
Method in brief: (§2)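 MCF-7, HeLa and BEL-7402 cells were grown in RPMI 1640 with 10% heat-inactivated FBS, 1 mM glutamine and penicillin/streptomycin at 37 °C under 5% CO2. They were exposed to compound for 3 days, then read by MTT at 570 nm. Viability was taken as treated/control absorbance, and IC50 was derived from it. Values are mean SD of three independent experiments.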

MCF7 [7] = assay: Induction of apoptosis in human MCF7 cells assessed as accumulation at subG1 phase at 10 uM after 24 hrs by PI staining-based flow cytometric analysis (reference value: 2.98%); type: functional
Bel-7402 [8] = assay: Induction of cell cycle arrest in human Bel7402 cells assessed as accumulation at G2/M phase at 20 uM after 48 hrs by PI staining-based flow cytometric analysis (reference value: 22.26%); type: functional
MCF7 [9] = assay: Induction of cell cycle arrest in human MCF7 cells assessed as accumulation at G2/M phase at 10 uM after 48 hrs by PI staining-based flow cytometric analysis (reference value: 19.85%); type: functional
Bel-7402 [10] = assay: Induction of autophagy in human Bel7402 cells assessed as increase in LC3-2 level at 20 and 40 uM after 48 hrs by Western blot analysis; type: functional, cell-based; method in brief: as §1
Bel-7402 [11] = assay: Induction of autophagy in human Bel7402 cells assessed as autophagic cell formation at 40 uM after 72 hrs by MDC staining-based flow cytometric analysis (reference value: 3.94%); type: functional
Bel-7402 [12] = assay: Induction of autophagy in human Bel7402 cells assessed as increase in autophagosome formation at 20 and 40 uM after 72 hrs by AO staining-based fluorescence microscopic analysis; type: functional, cell-based
Method in brief: (§3)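 Cells in RPMI 1640/10% FBS were exposed to compound or 0.1% DMSO for 72 h: MCF-7 at 5 and 10 µM, HeLa and BEL-7402 at 20 and 40 µM. They were incubated with […] acridine orange for 15 min, washed with PBS, and acidic vesicles were imaged by inverted fluorescence microscopy.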

HeLa [13] = assay: Induction of cell cycle arrest in human HeLa cells assessed as accumulation at G0/G1 phase at 20 uM after 72 hrs by PI staining-based flow cytometric analysis (reference value: 45.70%); type: functional
Bel-7402 [14] = assay: Induction of apoptosis in human Bel7402 cells assessed as accumulation at subG1 phase at 20 uM after 72 hrs by PI staining-based flow cytometric analysis (reference value: 2.87%); type: functional
HeLa [15] = assay: Induction of autophagy in human HeLa cells assessed as increase in LC3-2 level at 20 and 40 uM after 48 hrs by Western blot analysis; type: functional, cell-based; method in brief: as §1
[16] = Cytotoxicity against human Bel7402 cells after 3 days by MTT assay; type: functional, cell-based; conditions: Bel-7402, 72 h; method in brief: as §2
MCF7 [17] = assay: Induction of apoptosis in human MCF7 cells assessed as accumulation at subG1 phase at 10 uM after 48 hrs by PI staining-based flow cytometric analysis (reference value: 2.98%); type: functional
Bel-7402 [18] = assay: Induction of autophagy in human Bel7402 cells assessed as autophagic cell formation at 20 uM after 72 hrs by MDC staining-based flow cytometric analysis (reference value: 3.94%); type: functional
Bel-7402 [19] = assay: Induction of cell cycle arrest in human Bel7402 cells assessed as accumulation at G0/G1 phase at 20 uM after 72 hrs by PI staining-based flow cytometric analysis (reference value: 49.44%); type: functional
Bel-7402 [20] = assay: Induction of cell cycle arrest in human Bel7402 cells assessed as accumulation at G2/M phase at 20 uM after 72 hrs by PI staining-based flow cytometric analysis (reference value: 22.26%); type: functional
MCF7 [21] = assay: Induction of cell cycle arrest in human MCF7 cells assessed as accumulation at G2/M phase at 10 uM after 72 hrs by PI staining-based flow cytometric analysis (reference value: 19.85%); type: functional
MCF7 [22] = assay: Induction of autophagy in human MCF7 cells assessed as increase in autophagosome formation at 5 and 10 uM after 72 hrs by AO staining-based fluorescence microscopic analysis; type: functional, cell-based; method in brief: as §3
Bel-7402 [23] = assay: Induction of apoptosis in human Bel7402 cells assessed as accumulation at subG1 phase at 20 uM after 48 hrs by PI staining-based flow cytometric analysis (reference value: 2.87%); type: functional
MCF7 [24] = assay: Potency index, ratio of IC50 for cisplatin to IC50 for test compound for cytotoxicity against human MCF7 cells; type: functional
MCF7 [25] = assay: Induction of cell cycle arrest in human MCF7 cells assessed as accumulation at G0/G1 phase at 10 uM after 72 hrs by PI staining-based flow cytometric analysis (reference value: 50.76%); type: functional
[26] = Potency index, ratio of IC50 for cisplatin to IC50 for test compound for cytotoxicity against human Bel7402 cells; type: functional, Bel-7402
HeLa [27] = assay: Induction of cell cycle arrest in human HeLa cells assessed as accumulation at S phase at 20 uM after 48 hrs by PI staining-based flow cytometric analysis (reference value: 24.17%); type: functional
HeLa [28] = assay: Induction of apoptosis in human HeLa cells assessed as accumulation at subG1 phase at 20 uM after 72 hrs by PI staining-based flow cytometric analysis (reference value: 2.89%); type: functional
Bel-7402 [29] = assay: Induction of cell cycle arrest in human Bel7402 cells assessed as accumulation at G0/G1 phase at 20 uM after 48 hrs by PI staining-based flow cytometric analysis (reference value: 49.44%); type: functional
Bel-7402 [30] = assay: Induction of cell cycle arrest in human Bel7402 cells assessed as accumulation at S phase at 20 uM after 72 hrs by PI staining-based flow cytometric analysis (reference value: 25.01%); type: functional
HeLa [31] = assay: Induction of cell cycle arrest in human HeLa cells assessed as accumulation at S phase at 20 uM after 72 hrs by PI staining-based flow cytometric analysis (reference value: 24.17%); type: functional

Q: Which Activity (HeLa [1]) does the source give for `Cc1ccc(S(=O)(=O)N[C@H](Cc2ccccc2)C(=O)OC[C@H](Cc2ccccc2)NC(=O)c2ccccc2)cc1` here?
A: 22.18%

Q: And the Activity (HeLa [2])?
A: 49.37%

Q: And the Activity (MCF7 [3])?
A: 3.76%

Q: And the Activity (MCF7 [4])?
A: Active

Q: What about the Activity (MCF7 [5]) of the same molecule?
A: Active

Q: And the IC50 (HeLa [6])?
A: 16.8 µM

Q: And the Activity (MCF7 [7])?
A: 3.38%

Q: And the Activity (Bel-7402 [8])?
A: 22.8%

Q: What about the Activity (MCF7 [9]) of the same molecule?
A: 20.05%

Q: What about the Activity (Bel-7402 [10]) of the same molecule?
A: Active

Q: And the Activity (Bel-7402 [11])?
A: 48.25%

Q: And the Activity (Bel-7402 [12])?
A: Active

Q: What about the Activity (HeLa [13]) of the same molecule?
A: 48.1%

Q: And the Activity (Bel-7402 [14])?
A: 3.78%

Q: And the Activity (HeLa [15])?
A: Active

Q: What about the IC50 [16] of the same molecule?
A: 12.5 µM

Q: What about the Activity (MCF7 [17]) of the same molecule?
A: 3.22%

Q: What about the Activity (Bel-7402 [18]) of the same molecule?
A: 23.66%

Q: What about the Activity (Bel-7402 [19]) of the same molecule?
A: 45.89%

Q: And the Activity (Bel-7402 [20])?
A: 22.61%

Q: And the Activity (MCF7 [21])?
A: 20.07%

Q: And the Activity (MCF7 [22])?
A: Active

Q: What about the Activity (Bel-7402 [23]) of the same molecule?
A: 3.01%

Q: What about the “Ratio IC50” value (MCF7 [24]) of the same molecule?
A: 3

Q: And the Activity (MCF7 [25])?
A: 48.05%

Q: And the “Ratio IC50” value [26]?
A: 1.6

Q: And the Activity (HeLa [27])?
A: 25.4%

Q: What about the Activity (HeLa [28]) of the same molecule?
A: 2.43%

Q: What about the Activity (Bel-7402 [29]) of the same molecule?
A: 47.63%

Q: And the Activity (Bel-7402 [30])?
A: 26.88%

Q: And the Activity (HeLa [31])?
A: 25.91%
